Calls of active or inactive are those of the source. The calls are words filed in the database; no cut-off is given here. Where a SMILES comes first, the peptide text is derived from it. Bridges are numbered along the chain shown (N, C = ends).
Columns and labels:
Escherichia coli [1] = assay: Bactericidal activity against Escherichia coli ML35 assessed as survival at 20 ug/ml relative to control; type: functional
Summary of the method: (§1)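 Viable bacteria counted by plating. Survival expressed as percentage of peptide-free control wells. Means ± standard errors of three independent assays; mixed-model analysis with Sidak adjustment, P<0.05.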

[Haemophilus] ducreyi [2] = Bactericidal activity against Haemophilus ducreyi 35000HP assessed as survival at 2 ug/ml relative to control; type: functional; summary of the method: as §1
Escherichia coli [3] = assay: Bactericidal activity against Escherichia coli ML35 after 48 to 72 hrs by radial diffusion assay; type: functional; settings: read-out: MEC
Summary of the method: (§2)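 Radial diffusion assay with salts omitted from the agarose underlay. Activity units are taken from inhibition zones around peptide-loaded wells. MEC is the x intercept of the best-fit line of activity against peptide concentration. Where fewer than two concentrations were active, MEC is recorded as >158 μg/ml, the assay's upper limit. Values are means of three independent assays, each run in duplicate.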

[Haemophilus] ducreyi [4] = Bactericidal activity against Haemophilus ducreyi 35000HP after 48 to 72 hrs by radial diffusion assay; type: functional; settings: read-out: MEC; summary of the method: as §2
[Haemophilus] ducreyi [5] = Bactericidal activity against Haemophilus ducreyi CIP542 after 48 to 72 hrs by radial diffusion assay; type: functional; settings: read-out: MEC; summary of the method: as §2
[Haemophilus] ducreyi [6] = Bactericidal activity against Haemophilus ducreyi 35000HP assessed as survival at 0.2 ug/ml by antibacterial susceptibility test relative to control; type: functional; summary of the method: as §1
[Haemophilus] ducreyi [7] = Bactericidal activity against Haemophilus ducreyi 35000HP assessed as survival at 2 ug/ml by antibacterial susceptibility test relative to control; type: functional, organism-based; summary of the method: as §1
[Haemophilus] ducreyi [8] = Bactericidal activity against Haemophilus ducreyi 35000HP assessed as survival at 20 ug/ml by antibacterial susceptibility test relative to control; type: functional, organism-based; summary of the method: as §1
[Haemophilus] ducreyi [9] = Bactericidal activity against Haemophilus ducreyi CIP542 assessed as survival at 0.2 ug/ml by antibacterial susceptibility test relative to control; type: functional; summary of the method: as §1
[Haemophilus] ducreyi [10] = Bactericidal activity against Haemophilus ducreyi CIP542 assessed as survival at 20 ug/ml by antibacterial susceptibility test relative to control; type: functional, organism-based; summary of the method: as §1
[Haemophilus] ducreyi [11] = Bactericidal activity against Haemophilus ducreyi 35000HP assessed as survival at 2 ug/ml by tenfold serial dilution assay relative to control; type: functional
Summary of the method: (§3)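 Mid-log-phase cells were suspended in 10 mM sodium phosphate (pH 7.4) with 1% brain-heart infusion broth and exposed to peptide dilutions for 1 h, at 33°C for H. ducreyi or 37°C for E. coli. Survivors were counted by plating, and survival was expressed as a percent of peptide-free control wells. Values are means of three independent assays.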

Escherichia coli [12] = assay: Bactericidal activity against Escherichia coli ML35 assessed as survival at 2 ug/ml by tenfold serial dilution assay relative to control; type: functional; summary of the method: as §3
[Haemophilus] ducreyi [13] = Bactericidal activity against Haemophilus ducreyi 35000HP assessed as survival at 0.5 ug/ml by twofold serial dilution assay relative to control; type: functional; summary of the method: as §3
Escherichia coli [14] = assay: Bactericidal activity against Escherichia coli ML35 assessed as survival at 0.5 ug/ml by twofold serial dilution assay relative to control; type: functional; summary of the method: as §3

`CC[C@H](C)[C@@H]1NC(=O)[C@H](CCCNC(=N)N)NC(=O)[C@H](Cc2ccc(O)cc2)NC(=O)[C@H](CCC(=O)O)NC(=O)[C@H](CCC(N)=O)NC(=O)[C@H](CO)NC(=O)[C@H](CCCNC(=N)N)NC(=O)[C@@H]2CSSC[C@@H](C(=O)N[C@@H](CC(C)C)C(=O)N[C@@H](CCCNC(=N)N)C(=O)N[C@@H](CCCCN)C(=O)O)NC(=O)[C@@H]3CSSC[C@H](NC(=O)[C@@H](NC(=O)[C@H](CCCNC(=N)N)NC(=O)[C@H](CC(=O)O)NC(=O)[C@H](CC(C)C)NC(=O)[C@@H](N)CCC(=O)O)[C@@H](C)CC)C(=O)NCC(=O)N[C@@H](Cc4ccc(O)cc4)C(=O)NCC(=O)N[C@@H]([C@@H](C)O)C(=O)N[C@@H](C)C(=O)N[C@@H](CCCNC(=N)N)C(=O)N[C@@H](CSSC[C@H](NC(=O)[C@H](CCCNC(=N)N)NC(=O)CNC1=O)C(=O)N1CCC[C@H]1C(=O)N[C@@H](CC(N)=O)C(=O)N[C@@H]([C@@H](C)O)C(=O)N[C@@H](Cc1ccc(O)cc1)C(=O)N[C@@H](C)C(=O)N3)C(=O)N[C@@H](CCCNC(=N)N)C(=O)N[C@@H](CCCCN)C(=O)N[C@@H](CCCCN)C(=O)N2` (H-ELDRICGYGTARCRKKCRSQEYRIGRCPNTYACCLRK-OH; disulfide 6-33, 13-27, 17-34) was tested, and the Activity (Escherichia coli [1]) was less than 7%, the Activity ([Haemophilus] ducreyi [2]) was greater than 84% and the minimal effective concentration (Escherichia coli [3]) was 12.6 µg/mL. It also gave a minimal effective concentration ([Haemophilus] ducreyi [4]) greater than 158 µg/mL and a minimal effective concentration ([Haemophilus] ducreyi [5]) greater than 158 µg/mL.
In the case of `CC[C@H](C)[C@@H]1NC(=O)[C@@H]2CSSC[C@@H]3NC(=O)[C@H](Cc4ccccc4)NC(=O)[C@H](C)NC(=O)[C@H](Cc4c[nH]c5ccccc45)NC(=O)[C@H](CC(C)C)NC(=O)[C@H](CCCNC(=N)N)NC(=O)CNC(=O)[C@H](CCC(N)=O)NC(=O)[C@H](Cc4ccc(O)cc4)NC(=O)[C@H]([C@@H](C)CC)NC(=O)[C@H](CSSC[C@H](NC(=O)[C@H](Cc4ccc(O)cc4)NC(=O)[C@@H](N)CSSC[C@@H](C(=O)O)NC3=O)C(=O)N[C@@H](CCCNC(=N)N)C(=O)N[C@@H]([C@@H](C)CC)C(=O)N3CCC[C@H]3C(=O)N[C@@H](C)C(=O)N2)NC(=O)[C@H]([C@@H](C)O)NC(=O)CNC(=O)[C@H](Cc2ccc(O)cc2)NC(=O)[C@H](CCCNC(=N)N)NC(=O)[C@H](CCCNC(=N)N)NC(=O)[C@H](CCC(=O)O)NC(=O)CNC(=O)[C@H](C)NC1=O` (H-CYCRIPACIAGERRYGTCIYQGRLWAFCC-OH; disulfide 1-29, 3-18, 8-28), the Activity (Escherichia coli [1]) is reported as 10%, the Activity ([Haemophilus] ducreyi [6]) is reported as “inactive” and the Activity ([Haemophilus] ducreyi [7]) is reported as “inactive”. The Activity ([Haemophilus] ducreyi [8]) was “inactive”, the Activity ([Haemophilus] ducreyi [9]) was “inactive” and the Activity ([Haemophilus] ducreyi [10]) was “inactive”.
In the case of `CC[C@H](C)[C@H](NC(=O)[C@H](CCCCN)NC(=O)[C@H](CCC(=O)O)NC(=O)[C@H](CCCCN)NC(=O)[C@H](CO)NC(=O)[C@H](CCCCN)NC(=O)[C@H](CCCNC(=N)N)NC(=O)[C@H](Cc1ccccc1)NC(=O)[C@H](Cc1ccccc1)NC(=O)[C@H](CC(=O)O)NC(=O)CNC(=O)[C@H](CC(C)C)NC(=O)[C@@H](N)CC(C)C)C(=O)NCC(=O)N[C@@H](CCCCN)C(=O)N[C@@H](CCC(=O)O)C(=O)N[C@@H](Cc1ccccc1)C(=O)N[C@@H](CCCCN)C(=O)N[C@@H](CCCNC(=N)N)C(=O)N[C@H](C(=O)N[C@H](C(=O)N[C@@H](CCC(N)=O)C(=O)N[C@@H](CCCNC(=N)N)C(=O)N[C@H](C(=O)N[C@@H](CCCCN)C(=O)N[C@@H](CC(=O)O)C(=O)N[C@@H](Cc1ccccc1)C(=O)N[C@@H](CC(C)C)C(=O)N[C@@H](CCCNC(=N)N)C(=O)N[C@@H](CC(N)=O)C(=O)N[C@@H](CC(C)C)C(=O)N[C@H](C(=O)N1CCC[C@H]1C(=O)N[C@@H](CCCNC(=N)N)C(=O)N[C@H](C(=O)N[C@@H](CCC(=O)O)C(=O)N[C@@H](CO)C(=O)O)[C@@H](C)O)C(C)C)[C@@H](C)CC)C(C)C)[C@@H](C)CC` [CATHELICIDIN], the Activity ([Haemophilus] ducreyi [11]) is reported as 16%, the Activity (Escherichia coli [12]) is reported as 5% and the Activity ([Haemophilus] ducreyi [13]) is reported as 43%. For the same compound, the Activity (Escherichia coli [14]) was 3%, the Activity ([Haemophilus] ducreyi [6]) was “inactive” and the Activity ([Haemophilus] ducreyi [7]) was “inactive”. For the same compound, the Activity ([Haemophilus] ducreyi [8]) was “inactive”, the minimal effective concentration (Escherichia coli [3]) was 6.2 µg/mL and the minimal effective concentration ([Haemophilus] ducreyi [4]) was greater than 158 µg/mL. For the same compound, the Activity ([Haemophilus] ducreyi [9]) was “inactive”, the Activity ([Haemophilus] ducreyi [10]) was “inactive” and the minimal effective concentration ([Haemophilus] ducreyi [5]) was greater than 158 µg/mL.
With `CC[C@H](C)[C@@H]1NC(=O)[C@H](CCCCN)NC(=O)[C@H]([C@@H](C)O)NC(=O)[C@H](Cc2ccccc2)NC(=O)[C@H]([C@@H](C)CC)NC(=O)[C@@H]2CCCN2C(=O)[C@@H]2CSSC[C@@H](C(=O)N[C@@H](CCCCN)C(=O)O)NC(=O)[C@@H]3CSSC[C@H](NC(=O)[C@H](CC(N)=O)NC(=O)[C@H](Cc4ccc(O)cc4)NC(=O)[C@H](Cc4cnc[nH]4)NC(=O)[C@@H](N)CC(=O)O)C(=O)N[C@@H](C(C)C)C(=O)N[C@@H](CO)C(=O)N[C@@H](CO)C(=O)NCC(=O)NCC(=O)N[C@@H](CCC(N)=O)C(=O)N[C@@H](CSSC[C@H](NC(=O)[C@H]([C@@H](C)O)NC(=O)CNC(=O)[C@H](CCC(N)=O)NC1=O)C(=O)N[C@@H](Cc1ccc(O)cc1)C(=O)N[C@@H](CCCNC(=N)N)C(=O)NCC(=O)N[C@@H](CCCCN)C(=O)N[C@@H](C)C(=O)N[C@@H](CCCCN)C(=O)N3)C(=O)N[C@@H](CC(C)C)C(=O)N[C@@H](Cc1ccc(O)cc1)C(=O)N[C@@H](CO)C(=O)N[C@@H](C)C(=O)N2` (H-DHYNCVSSGGQCLYSACPIFTKIQGTCYRGKAKCCK-OH; disulfide 5-34, 12-27, 17-35) the Activity ([Haemophilus] ducreyi [6]) was “inactive”, the Activity ([Haemophilus] ducreyi [7]) was “inactive” and the Activity ([Haemophilus] ducreyi [8]) was “inactive”. For the same compound, the Activity ([Haemophilus] ducreyi [9]) was “inactive” and the Activity ([Haemophilus] ducreyi [10]) was “inactive”.
For `CC[C@H](C)[C@@H]1NC(=O)[C@H](CCCNC(=N)N)NC(=O)[C@H](Cc2ccc(O)cc2)NC(=O)[C@H](CCC(=O)O)NC(=O)[C@H](CCC(N)=O)NC(=O)[C@H](CO)NC(=O)[C@H](CCCNC(=N)N)NC(=O)[C@@H]2CSSC[C@@H](C(=O)N[C@@H](CC(C)C)C(=O)N[C@@H](CCCNC(=N)N)C(=O)N[C@@H](CCCCN)C(=O)O)NC(=O)[C@@H]3NC(=O)[C@H](C)NC(=O)[C@H](Cc4ccc(O)cc4)NC(=O)[C@H]([C@@H](C)O)NC(=O)[C@H](CC(N)=O)NC(=O)[C@H]4CCCN4C(=O)[C@H](CSSC[C@H](NC(=O)[C@H](CCCNC(=N)N)NC(=O)[C@H](C)NC(=O)[C@H]([C@@H](C)O)NC(=O)CNC(=O)[C@H](Cc4ccc(O)cc4)NC(=O)CNC(=O)[C@@H](NC(=O)[C@@H](NC(=O)[C@H](CCCNC(=N)N)NC(=O)[C@H](CC(=O)O)NC(=O)[C@H](CC(C)C)NC(=O)[C@@H](N)CCC(=O)O)[C@@H](C)CC)CSS3)C(=O)N[C@@H](CCCNC(=N)N)C(=O)N[C@@H](CCCCN)C(=O)N[C@@H](CCCCN)C(=O)N2)NC(=O)[C@H](CCCNC(=N)N)NC(=O)CNC1=O`, the Activity ([Haemophilus] ducreyi [6]) was “inactive”, the Activity ([Haemophilus] ducreyi [7]) was “inactive” and the Activity ([Haemophilus] ducreyi [8]) was “inactive”. The Activity ([Haemophilus] ducreyi [9]) was “inactive” and the Activity ([Haemophilus] ducreyi [10]) was “inactive”.
